Lipid droplet: hepatic lipid droplet formation modulation; AML12 mouse hepatocytes, oleate lipid droplets, BODIPY imaging; inhibition, % at 6.5 µM; actives 0.4% (n = 240,000); AID 1656;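 active = lipid droplet intensity inhibited by at least 50%, with more than 500 cells counted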
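Test system: AML12 hepatocytes (mouse); reagent: oleate loading, 100 µM; dosing: one dose, 6.5 µM compound; incubation: overnight exposure; signal: fluorescence imaging, 20x objective, two fields per well; read-out basis: % inhibition of corrected integrated BODIPY droplet signal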
GRK2 inh: blocks RNA aptamer binding to human GRK2; bead flow cytometry, FAM-aptamer displacement from GRK2; AID 488847; actives 0.59% (n = 330,000); inhibition of aptamer binding, % at 10 µM; P25098;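 active = inhibition of aptamer binding above 40%, roughly 3 SD of noise, on plates passing a quality check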;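 note: median bead fluorescence of bound FAM aptamer so fluorescent compounds give negative values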
proCasp7 act: activates human procaspase-7, counter-screen for procaspase-3 activators | actives 0.093% (n = 330,000) | activation, % at 8.5 µM | P55210 | recombinant procaspase-7, Ac-DEVD-pNA absorbance 405 nm; D23A/D198A/D206A triple mutant, cannot self-cleave; scale: DMSO 0, 5 µM enzyme 100;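 active = percent activation above the screen-wide mean plus 3 SD, cut at about 25% in these data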
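Assay system: Uncleavable procaspase-7 mutant enzyme | Input: 2 µM procaspase-7 mutant as dispensed | Timing: 1 h compound preincubation, 2 h substrate cleavage, 25 °C | Repeats: One well per compound | Control set: DMSO wells as 0%, DMSO with 5 µM added PC-7 as 100% | Technique: Epi-absorbance of released pNA at 405 nm, two timepoints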
GASC-1 inh: inhibitors of human GASC-1 (JMJD2C) demethylase | GST-JMJD2C(1-420) H3K9me3 demethylation, DELFIA europium | inhibition, % at 2.35 µM | actives 0.069% (n = 330,000) | AID 2099;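 active = more than half of a compound's replicate wells show inhibition beyond 50%, single wells judged on their own value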;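 note: signal counts dimethyl H3K9 product captured on neutravidin plate; 0% = median of DMSO wells and 100% = 0.3 times that DMSO median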
VLA-4 inh: inhibition in a human VLA-4 binding assay; actives 0.2% (n = 330,000); VLA-4 expressing cells, ligand binding flow cytometry; AID 2557; inhibition, % (about 7 µM as worked out from the volumes in the protocol); in the data active = inhibition above about 50%
Target sequence (P13612 whole entry, looked up): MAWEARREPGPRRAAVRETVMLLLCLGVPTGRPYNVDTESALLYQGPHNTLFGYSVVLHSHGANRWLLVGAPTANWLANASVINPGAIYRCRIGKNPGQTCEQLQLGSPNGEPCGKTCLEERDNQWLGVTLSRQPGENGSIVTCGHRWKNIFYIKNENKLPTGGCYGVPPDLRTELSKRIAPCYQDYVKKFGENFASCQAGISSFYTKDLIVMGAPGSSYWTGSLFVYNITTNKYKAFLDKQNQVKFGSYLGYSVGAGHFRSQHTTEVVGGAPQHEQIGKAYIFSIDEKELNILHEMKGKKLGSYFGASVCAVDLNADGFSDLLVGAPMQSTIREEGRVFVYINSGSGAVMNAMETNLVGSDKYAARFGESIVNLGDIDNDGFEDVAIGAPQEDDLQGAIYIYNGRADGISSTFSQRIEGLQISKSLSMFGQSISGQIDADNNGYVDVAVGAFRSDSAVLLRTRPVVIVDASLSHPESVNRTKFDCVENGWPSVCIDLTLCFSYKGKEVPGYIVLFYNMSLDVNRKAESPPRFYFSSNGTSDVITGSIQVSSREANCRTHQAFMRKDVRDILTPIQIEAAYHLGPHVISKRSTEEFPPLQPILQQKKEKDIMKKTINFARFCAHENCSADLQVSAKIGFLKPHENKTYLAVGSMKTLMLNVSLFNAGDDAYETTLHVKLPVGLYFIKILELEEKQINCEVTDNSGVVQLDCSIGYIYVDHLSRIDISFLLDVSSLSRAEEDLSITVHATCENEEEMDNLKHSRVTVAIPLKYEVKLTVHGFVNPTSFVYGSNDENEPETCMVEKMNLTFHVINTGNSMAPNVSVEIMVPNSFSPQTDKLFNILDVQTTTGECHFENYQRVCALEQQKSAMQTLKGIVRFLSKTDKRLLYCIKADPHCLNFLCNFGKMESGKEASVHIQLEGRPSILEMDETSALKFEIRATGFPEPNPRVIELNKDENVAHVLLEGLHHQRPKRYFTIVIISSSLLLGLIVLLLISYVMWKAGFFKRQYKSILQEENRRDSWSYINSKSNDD
procasp3 activ: activates human procaspase-3 | P42574 | recombinant procaspase-3 D3A, Ac-DEVD-pNA absorbance 405 nm | activation, % at 8.5 µM | actives 0.11% (n = 330,000) | AID 463141;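 active = activation above the mean of all tested compounds plus 3 SD, cut at about 21% in these data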;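 note: 0% = DMSO alone and 100% = DMSO wells spiked with extra 5 µM PC-3 D3A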
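Test system: Procaspase-3 D3A mutant; medium: Zinc-free HEPES/NaCl buffer with 0.01% Triton X-100 at pH 7.4; reagent: DEVD-pNA substrate; doses: one concentration, 8.5 µM nominal, 0.8% DMSO; times: 1 h preincubation plus 2 h reaction at 25 °C; signal: Epi-absorbance at 405 nm of released p-nitroaniline, 0 and 120 min; replicates: singlicate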
VLA-4 allo CP: confirmation of allosteric modulators of human VLA-4 integrin; shares compounds with VLA-4 inh; U937 cells, HUTS-21 LIBS mAb binding, flow cytometry; LDV ligand present at threefold Kd; inhibition, % at 6.7 µM; actives 2% (n = 1,300); AID 2813; in the data active = inhibition above about 40%;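 note: 0% = ligand without compound and 100% = no ligand background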
* = called active by the depositor; ? = inconclusive; . = no result given. Compounds with a hit are over-represented: about 1.3% of the library has one in this group of screens.

SMILES	Lipid droplet	GRK2 inh	proCasp7 act	GASC-1 inh	VLA-4 inh	procasp3 activ	VLA-4 allo CP
Cc1nn(CC(C)C)c(Cl)c1C(=O)N(c1ccc(Cl)cc1F)S(C)(=O)=O	-11	6	7	-2	-6	1	.
Cc1cccc(C(=O)OCC(=O)N(C)c2ccccc2)c1C	-24	1	-4	-4	3	4	0
CCCCNc1nc(Cl)nc(Nc2ccc(C)cc2)n1	.	.	2	3	-1	4	.
S=C(Nc1ccccc1)Nc1ccc(Cl)cc1Cl	0	0	0	0	1	-8	.
Cc1cccc2c(CCNC(=O)c3ccc([N+](=O)[O-])cc3)c[nH]c12	-17	7	1	-3	68*	0	18
O=c1c2[nH]c3cccc(Cl)c3c2ncn1Cc1ccco1	15	0	11	-19	-1	-4	14
COc1ccccc1NS(=O)(=O)c1cc(NC(=O)CNC(=O)c2ccccc2)ccc1C	-18	0	2	7	53*	-10	0
Cc1ccc(CCNS(=O)(=O)c2ccc3c(c2)C(C)(C)C(=O)N3C)cc1	-37	0	0	-4	-24	2	.
O=C(c1ccco1)N1CCN(C(=O)c2cc(-c3ccccn3)nc3ccc(Cl)cc23)CC1	-30	2	3	14	-8	1	-10
O=C(NCc1ccccn1)C(=O)NCC1OCCCN1S(=O)(=O)c1cc(F)ccc1F (stereo unspecified)	-7	2	0	-5	2	-2	.
COc1ccc(C(=O)N(Cc2ccco2)Cc2cccs2)c(O)c1	4	2	1	7	54*	-4	1
COc1ccc2cc1Oc1ccc(cc1)CC1c3c(cc(OC)c4c3Oc3cc5c(cc3O4)CCNC5C2)CCN1C (stereo unspecified)	11	0	1	3	52*	7	14
COc1ccc(OC)c(S(=O)(=O)NCC(c2ccco2)S(=O)(=O)c2ccccc2)c1 (stereo unspecified)	.	2	-1	-11	76*	-4	0
CC(=O)Nc1ccc(/C=C(\C#N)C(N)=O)cc1	8	1	4	-3	-1	-3	0
O=c1c2[nH]c3cccc(Cl)c3c2ncn1CCN1CCCCC1	-8	0	4	17	-1	-5	5
CC[C@]12c3[nH]c4ccccc4c3CCN1C(=O)C(CC(=O)NCc1ccco1)C[C@@H]2C(=O)N1CCN(C(=O)C2CC2)CC1 (stereo partly specified)	.	1	1	-5	58*	8	-3
N#Cc1ccccc1Cn1cc(/C=C/[N+](=O)[O-])c2ccccc21	-44	0	-7	1	42	-12	31
O=C(NCCCn1ccnc1)c1ccc(-c2ccccc2)cc1	1	0	12	5	45	-1	0
Cc1cc(C)nc(NS(=O)(=O)c2ccc(Br)cc2)n1	-5	1	7	-7	14	6	-5
CCCOc1ccc(-c2cc(C(=O)NCC3CCCO3)c3ccccc3n2)cc1 (stereo unspecified)	-61	3	11	-7	43	-1	-5
NS(=O)(=O)c1ccc(CNC(=O)C(Cc2ccccc2)NS(=O)(=O)c2ccccc2F)cc1 (stereo unspecified)	-10	1	-1	-2	43	4	-9
CC(C)(C)OC(=O)NCCCC1=CC2=CC(=O)C(C)(O)C(=O)C2=CO1 (stereo unspecified)	.	0	-10	7	-6	8	.
CCOc1ccc(CCNC(=O)COC(=O)c2cccc(OC)c2O)cc1OCC	39	3	7	4	-13	3	.
CCOC(=O)C1(C(F)(F)F)N=C(C(F)(F)F)Nc2ccccc21 (stereo unspecified)	-18	0	3	3	56*	5	1
COc1cccc(-c2sc3cc(OC)c(OC)cc3c2-c2ccc(OCCN3CCCCC3)cc2)c1	.	0	1	.	.	-4	0
SMILES	Lipid droplet	GRK2 inh	proCasp7 act	GASC-1 inh	VLA-4 inh	procasp3 activ	VLA-4 allo CP
Cc1ccc(S(=O)(=O)NCCC(=O)NNc2c(F)c(F)cc(F)c2F)cc1	.	28	3	-3	-6	8	.
COc1cc(NS(=O)(=O)c2ccc(N)cc2)ncn1	34	0	4	-26	63*	-1	-4
CCOC(=O)C(NC(=O)c1cccc(Cl)c1)(Nc1nnc(C)s1)C(F)(F)F (stereo unspecified)	-8	8	6	12	47	7	10
COc1ccc(S(=O)(=O)Nc2c(F)cccc2F)cc1	5	0	10	1	23	5	1
CCOc1ccc(CN2CCN(Cc3cn(CC)nc3C)CC2CCO)cc1 (stereo unspecified)	-5	2	9	?	42	4	2
CCc1sc(C(=O)N2CCN(C(=O)c3ccccc3)CC2)cc1C	.	2	8	-3	4	12	.
CCCC[C@@H]1C=C(C(=O)O)[C@H](c2ccc(C)cc2)N1S(=O)(=O)c1ccc(C)cc1	.	0	6	12	53*	3	-2
O=C(COC(=O)c1ccc2c(c1)OCO2)NCc1ccc2c(c1)OCO2	8	3	0	-3	3	11	.
CN(C(=O)c1cccc(NC(=O)C2CCN(C(=O)OC(C)(C)C)CC2)c1)C1CCCCC1	.	8	22	26	-6	4	.
Cc1cccc(N2CCN(Cc3ccc([N+](=O)[O-])o3)CC2)c1C	3	0	-4	3	3	5	.
COc1ccc(S(=O)(=O)CC(=O)c2cc(C)c(O)c(C)c2)cc1	-13	4	8	-36	50*	0	-10
CCOC(=O)c1c(NC(=O)C2c3ccccc3Oc3ccccc32)sc(C(N)=O)c1C	5	0	6	-8	14	10	15
CCC(=O)NC(=S)Nc1ccccc1C(=O)NC1CCCCC1	-17	0	-11	-6	44	1	7
CCOC(=O)c1c(C)[nH]c(C(=O)COC(=O)C2CC2)c1C	.	.	.	.	.	.	-8
O=C(c1cccc(NC2=NC3CS(=O)(=O)CC3S2)c1)N1CCN(c2ncccn2)CC1 (stereo unspecified)	4	6	11	1	3	3	-1
Cc1ccc(C)c(S(=O)(=O)N2CCN(C(=O)CCCc3c[nH]c4ccccc34)CC2)c1	.	1	-5	-7	13	-11	.
COc1cccc(C(=O)O/N=C(\N)c2ccc(C)cc2)c1	-2	0	13	4	42	8	-22
CC(=O)c1c(C)[nH]c(C(=O)COC(=O)COc2ccccc2)c1C	.	0	7	-4	8	9	.
CCC(=O)N1c2ccc(S(=O)(=O)NCCc3ccccc3)cc2CC1C (stereo unspecified)	-1	5	10	6	1	5	.

From PubChem BioAssay
